Measured values collected from several papers.
Each line is one published result; the experiments were not run side by side.

N#Cc1ccc(Nc2nc(N)cc(Oc3c(F)cc(-c4ccc(C#N)cc4)cc3F)n2)cc1 — half-life (Sprague-Dawley rat, plasma; intravenous, 1 mg/kg): 1.25 h
CCc1cc(C(=O)NC)c2nccc(N3CCc4c(cc(Cn5ccnc5)cc4-c4cn(C)nc4C(F)(F)F)C3=O)c2c1 — half-life (male Sprague-Dawley rat, plasma; oral, 50 mg/kg, single dose): 3.8 h
Cc1cnc(N2CC3(CCOCC3)C2)c(C(=O)Nc2ccc(C(=O)N3CCc4cc(C(=O)Nc5c(C)cccc5F)sc4-c4ccccc43)cc2)c1 — half-life (rat, plasma; inhaled, 2.7 mg/kg, single dose): 3.4 h
COc1ccc2c(Cc3ccccc3F)c3[n+](cc2c1OC)CCc1cc2c(cc1-3)OCO2.[Br-] — half-life (rat, plasma; intravenous, 5 mg/kg): 1.61 h
N#Cc1[nH]nnc1-c1cccc(-c2cc(F)cc(C(F)(F)F)c2)c1 — half-life (male Sprague-Dawley rat, plasma; oral, 10 mg/kg): 2.6 h
Oc1c(Br)cc(Cl)c2cccnc12 — half-life (Sprague-Dawley rat, plasma; oral, 20 mg/kg): 5.6 h
COCCOC(=O)C1=C(C)NC(C)=C(C(=O)OC(C)C)C1c1cccc([N+](=O)[O-])c1 (stereo not drawn) — half-life (male Sprague-Dawley rat, plasma; oral, 12 mg/kg): 7.5 h
COc1ccc(C(C)=O)c(O)c1 — half-life (male Sprague-Dawley rat, plasma; oral, 100 mg/kg): 3.37 h
O=c1[nH]cc(F)c(=O)[nH]1 — half-life (Sprague-Dawley rat, plasma; oral, 20 mg/kg): 1.81 h
N#Cc1[nH]nnc1-c1cccc(OCc2cc(C(F)(F)F)ccc2C(F)(F)F)c1 — half-life (male Sprague-Dawley rat, plasma; oral, 10 mg/kg): 3.9 h
Cc1noc(-c2cc3cc(-c4nc(C(=O)NCc5ccncc5)[nH]c4C)ccc3[nH]2)n1 — half-life (Sprague-Dawley rat, plasma; intravenous, 1 mg/kg): 1.8 h
Oc1c(-n2ccnn2)cnn1-c1cc(N2CCOCC2)ncn1 — half-life (male rat, plasma; oral, 5 mg/kg): 3 h
CC(C)(O)[C@H]1CC[C@H](Nc2ccc3ncc(-c4cccc(C(F)(F)F)c4)n3n2)CC1 — half-life (female Sprague-Dawley rat, plasma; oral, 40 mg/kg): 4.1 h
CCc1cc(OC)c2nccc(N3CCc4c(cc(Cn5ccnc5)cc4-c4cn(C)nc4C(F)(F)F)C3=O)c2c1 — half-life (male Sprague-Dawley rat, plasma; oral, 50 mg/kg): 1.3 h
O=C(Nc1ccc(C(F)(F)F)cc1F)N1CCC(Cc2cccc(Oc3ccc(C(F)(F)F)cn3)c2)CC1 — half-life (male Sprague-Dawley rat, blood; oral, 1 mg/kg): 5.8 h
C[C@H](Nc1ncnc2[nH]cnc12)c1cc2cccc(Cl)c2c(=O)n1-c1ccccc1 — half-life (male Wistar rat, plasma; oral, 25 mg/kg, single dose): 0.82 h
COc1ccc2c(Cc3ccccc3F)c3n(c(=O)c2c1OC)CCc1cc2c(cc1-3)OCO2 — half-life (rat, plasma; oral, 5 mg/kg): 17.8 h
CCOC(=O)[C@@]12C[C@@H]1[C@@H](n1ccc3c(NC)nc(C#Cc4ccc(Cl)s4)nc31)[C@H](O)[C@@H]2O — half-life (male Sprague-Dawley rat, plasma; intravenous, 0.5 mg/kg): 1.31 h
COc1cc2c3c(n(CCCN4CCOCC4)c(=O)c2cc1OC)-c1cc2c(cc1C3=O)OCO2 — half-life (male Fischer 344 rat, plasma; intravenous, 24 mg/m², single dose): 3.6 h
CC[C@H](C)[C@H](NC(=O)[C@H](Cc1ccccc1)NC(=O)[C@H](CCC(=O)O)NC(=O)[C@H](CCCNC(=N)N)NC(=O)[C@H](C)NC(=O)[C@H](C)NC(=O)[C@H](CCC(N)=O)NC(=O)[C@H](CCC(=O)O)NC(=O)[C@H](CCC(=O)O)NC(=O)[C@H](CC(C)C)NC(=O)[C@H](Cc1ccc(O)cc1)NC(=O)[C@H](CO)NC(=O)[C@H](CO)NC(=O)[C@@H](NC(=O)[C@H](CC(=O)O)NC(=O)[C@H](CO)NC(=O)[C@@H](NC(=O)[C@H](Cc1ccccc1)NC(=O)[C@@H](NC(=O)CNC(=O)[C@H](CCC(=O)O)NC(=O)[C@H](C)NC(=O)CCc1c[nH]cn1)[C@@H](C)O)[C@@H](C)O)C(C)C)C(=O)N[C@@H](C)C(=O)N[C@@H](Cc1c[nH]c2ccccc12)C(=O)N[C@@H](CC(C)C)C(=O)N[C@H](C(=O)N[C@@H](CCCNC(=N)N)C(=O)NCC(=O)N[C@@H](CCCNC(=N)N)C(=O)N[C@@H](CCCCNC(=O)COCCOCCNC(=O)COCCOCCNC(=O)CC[C@H](NC(=O)CCCCCCCCCCCCCCCCC(=O)O)C(=O)O)C(=O)O)C(C)C — half-life (rat, plasma; subcutaneous, 20 nmol/kg): 13 h
Cc1c(-c2ccccc2)cccc1N1C(=O)c2cc(CN[C@H](C(=O)O)C(C)O)c(OCc3cccc(C#N)c3)cc2C1=O (stereo partly drawn) — half-life (Sprague-Dawley rat, plasma; oral, 50 mg/kg): 4.33 h
COc1ccc2c(=O)n(C)c(-c3ccccc3)nc2c1 — half-life (male Sprague-Dawley rat, plasma; intravenous, 2 mg/kg): 0.83 h
COc1nc(-c2cc(C)c(N[C@@H](C)c3cc(F)cc(F)c3)nn2)ccc1-n1cnc(C)c1 — half-life (male Sprague-Dawley rat, plasma; intravenous, 1 mg/kg, single dose): 3.1 h
O=C(Nc1cc(F)c(F)c(F)c1)c1ccc(F)c(S(=O)(=O)NCc2cccc(B(O)O)c2)c1 — half-life (male Sprague-Dawley rat, plasma; oral, 20 mg/kg): 1.08 h
